SENP7 inh: blocks the human protease SENP7. Q9BQF6. recombinant SENP7, Z-RLRGG-aminoluciferin luminescence, 40 min. inhibition, % at 5 µM. 1.5% of 330,000 active. AID 434973;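 active means inhibition above about 50% at the single test dose, limit read from the data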;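 further: plate controls were DMSO with enzyme for no effect and no enzyme buffer wells for full effect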
SENP6 block: inhibitors of human SENP6 protease | Q9GZR1 | Recombinant SENP6 catalytic domain, aminoluciferin luminescence | inhibition, % at 10 µM | 1.8% of 330,000 active | AID 2599;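 active means inhibition above about 50% at the single tested dose, limit read from the data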;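 further: plate controls were DMSO wells with enzyme for no effect and DMSO wells lacking enzyme for full effect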
SENP8 block-1: SENP8 (human) protease inhibition; 0.64% of 360,000 active; recombinant SENP8, Nedd8 substrate fluorescence; Q96LD8; inhibition, % at 20 µM; in the data active means inhibition mostly above about 40%, no sharp cut-off; inactive means mostly below about 27%
SENP1 inh: SENP1 (human) catalytic domain inhibition | 0.21% of 360,000 active | Q9P0U3 | recombinant SENP1 catalytic domain, CyPet-SUMO1-YPet FRET cleavage | inhibition, % at 10 µM;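 active means inhibition at least 30% at 10 µM, raw YFP signal under a set limit, fluorescence ratio 0.5 to 1.5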;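 further: 0% = enzyme with DMSO and 100% = no enzyme wells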
Target sequence (Q9P0U3 419-644 limits assumed): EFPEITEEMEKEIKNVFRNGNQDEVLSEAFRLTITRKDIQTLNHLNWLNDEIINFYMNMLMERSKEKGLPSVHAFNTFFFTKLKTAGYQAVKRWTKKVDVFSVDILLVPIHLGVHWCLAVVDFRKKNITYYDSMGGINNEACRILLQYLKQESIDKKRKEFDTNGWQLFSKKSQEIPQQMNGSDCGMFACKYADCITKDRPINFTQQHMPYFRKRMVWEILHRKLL
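System: Recombinant human SENP1 catalytic domain, His6-tagged | Incubation: Enzyme reaction for 50 min at room temperature, dark | Medium: Tris pH 8 with BME, BSA, NP40 and catalase | Also added: 25 nM SUMO1 FRET substrate | Compound: 10 µM single point, 0.5% DMSO | Measured by: FRET fluorescence in CFP and YFP emission channels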
SENP8 block-2: blocks the human protease SENP8; Q96LD8; purified SENP8, Z-RLRGG-aminoluciferin cleavage, luminescence; inhibition, % at 10 µM; 1.2% of 330,000 active; in the data active means inhibition above about 50%
SENP8 confirm: confirmation of human SENP8 protease inhibitors. shares compounds with SENP7 inh. Recombinant SENP8, Z-RLRGG-aminoluciferin luminescence, 60 min. inhibition, % at 12.5 µM. 40% of 6,200 active;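 active means mean inhibition across replicates above about 50%, limit read from the data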
SENP6 conf: confirmation of human SENP6 protease inhibitors | recombinant SENP6, Z-RLRGG-aminoluciferin luminescence | inhibition, % at 12.5 µM | 58% of 6,200 active | shares compounds with SENP7 inh
SENP7 conf: human SENP7 inhibition, confirmed | shares compounds with SENP7 inh | recombinant SENP7, Z-RLRGG-aminoluciferin luminescence, 40 min | inhibition, % at 12.5 µM | 69% of 6,200 active | AID 488917
Casp3 select: selectivity test for SENP inhibitors: human caspase-3 inhibition. inhibition, % at 12.5 µM. purified caspase-3, Z-DEVD-aminoluciferin luminescence, 60 min. shares compounds with SENP7 inh. 60% of 6,200 active;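 active means mean inhibition above about 50%, limit read from the data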;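 further: plate controls were enzyme with DMSO for no effect and wells without caspase-3 for full effect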
Target sequence (P42574 28-227 limits assumed): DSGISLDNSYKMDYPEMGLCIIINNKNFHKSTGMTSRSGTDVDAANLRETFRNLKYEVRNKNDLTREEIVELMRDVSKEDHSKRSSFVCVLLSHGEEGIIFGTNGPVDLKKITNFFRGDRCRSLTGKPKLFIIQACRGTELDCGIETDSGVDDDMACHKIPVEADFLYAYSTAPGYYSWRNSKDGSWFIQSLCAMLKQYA
SENP luc ctr: luminescence interference (SENP counter-screen). shares compounds with SENP7 inh. Pre-incubated SENP8/Z-RLRGG-aminoluciferin, luciferase luminescence interference. inhibition, % at 12.5 µM. 39% of 6,200 active. AID 488919;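 active means mean inhibition above about 50% when retested at one dose, limit read from the data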;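 further: plate controls were DMSO wells with completed reaction for no effect and substrate without enzyme for full effect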
The depositor's hits bear a star; i = inactive; / = no result shown. The list is not random: actives were taken first. Their share in the collection is about 2.5%.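 How the source made its calls, unless noted: active means mean inhibition above about 50% in the one-dose retest (limit read from the data); inactive means the rest.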

SMILES	SENP7 inh	SENP6 block	SENP8 block-1	SENP1 inh	SENP8 block-2	SENP8 confirm	SENP6 conf	SENP7 conf	Casp3 select	SENP luc ctr
Cc1ccc(NC(=O)C2(C)CCN2C(=O)Cc2cc(F)ccc2F)cc1 (stereo not given)	/	/	-0.7	-0.6	/	/	/	/	/	/
Cc1ccccc1-c1noc(-c2ccc(Cl)cc2)n1	79.2*	-3.9	9.0	2.4	29.8	21.2	26.4	12.8	49.4	8.3
O=S(=O)(c1cccnc1)N1CCn2cccc2C1c1ccccc1F (stereo not given)	-5.6	2.7	-4.5	-3.2	-3.0	/	/	/	/	/
O=C(CN1C(=O)NC2(CCCc3ccccc32)C1=O)c1ccc(F)c(F)c1 (stereo not given)	5.1	-2.3	0.2	-1.7	5.1	/	/	/	/	/
O=C(Nc1ccc2oc(-c3cccc4ccccc34)nc2c1)c1ncn[nH]1	-1.3	-16.1	i	-2.3	-11.5	/	/	/	/	/
Fc1ccccc1CNc1ncnc2sccc12	-0.3	87.1*	-3.9	-28.7	-6.0	-5.7	-5.4	-11.5	0.3	3.6
Cc1ccsc1/C=N/n1cnc2sc(C)c(C)c2c1=O	45.6	70.4*	20.9	0.7	42.6	23.0	19.8	21.7	28.6	8.3
O=C(Nc1ccc2c(c1)OCO2)c1cnn2cccnc12	-7.9	15.7	-0.3	0.3	-0.4	/	/	/	/	/
COc1ccccc1CNCC(=O)Nc1ccc(N2CCOCC2)cc1	10.2	-6.4	29.1	1.1	-4.2	/	/	/	/	/
CCOc1cccc(/C=C/c2ccc3cccc(O)c3n2)c1O	63.9*	48.3	-75.5	7.7	54.9*	0.0	59.4*	85.2*	/	17.3
CCn1cnc2cc(NCc3nc4ccccc4n3C)ccc21	2.6	72.0*	-19.7	-17.0	68.2*	77.6*	77.4*	92.6*	91.9*	78.3*
COc1ccc(NC(=O)c2cccc(S(=O)(=O)Nc3ccc(Br)cc3)c2)cn1	4.1	-0.9	31.4	1.0	-11.3	/	/	/	/	/
Cc1cc(C)c2nc(N3C(=O)C(O)=C(C(=O)c4ccco4)C3c3ccco3)sc2c1 (stereo not given)	-4.1	27.6	-106.6	-78.0	12.6	/	/	/	/	/
Cc1cccc2c(=O)n(C(=O)c3ccccc3)c(N)nc12	/	/	15.6	-0.2	/	/	/	/	/	/
CC[C@H]1c2[nH]c3ccccc3c2C[C@@H]2C(=O)N(c3ccc(F)cc3)C(=O)N21	-3.8	-0.4	17.3	-41.1	-2.0	/	/	/	/	/
N#Cc1c(/N=C\c2ccc(O)c([N+](=O)[O-])c2)sc2c1CCCC2	3.3	-3.7	9.0	1.2	-2.8	/	/	/	/	/
COc1ccc(C(=O)O/N=C(\C)c2nccs2)cc1	96.8*	79.3*	6.2	7.7	86.8*	73.3*	95.8*	100.4*	96.2*	42.6
COc1ccc(NC(=O)C2CCC(N3C(=O)C4C5C=CC(C5)C4C3=O)CC2)cc1 (stereo not given)	1.9	-7.0	20.3	2.7	1.7	/	/	/	/	/
O=C(CCNC(=O)c1ccco1)NCc1ccc(C(=O)O)cc1	3.1	-1.5	4.8	-0.8	6.5	/	/	/	/	/
O=C(Nc1ccc(-c2nc3cccnc3s2)cc1)c1ccco1	89.5*	93.2*	-384.8	-43.7	85.8*	74.9*	91.3*	98.9*	79.3*	22.1
CCC(=O)Nc1ccc(OCc2nc3ccccc3s2)cc1	74.9*	44.6	-34.2	-4.9	75.5*	13.4	80.5*	96.1*	75.0*	15.2
c1ccc(-c2nc3cc4ccccc4cc3[nH]2)nc1	99.7*	98.9*	-319.1	-4.1	93.8*	96.5*	97.1*	100.5*	95.6*	93.8*
Cc1ccc(-c2noc(CSc3ccccc3)n2)cc1	52.5*	75.7*	16.0	-1.7	37.2	50.8*	60.5*	80.9*	42.6	44.8
CCC(COC)Oc1cc(NCc2ccccc2)c2ncn(C(C)C)c2c1 (stereo not given)	73.1*	83.7*	10.9	-60.0	76.8*	41.6	71.1*	22.7	4.8	-3.3
